Converted amounts (≈) assume the structure as drawn.
Tests used:
Pseudomonas aeruginosa [1] = assay: Antibacterial activity against Pseudomonas aeruginosa PAO1 after 20 hrs in the presence of PMBN by broth microdilution method; assay type: functional; conditions: PAO1, 20 h
How it was run: (§1)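 Broth microdilution in Tryptic Soy Broth, done in triplicate. Growth was read as OD600 after 20 h. MIC is the lowest drug concentration giving OD600 below 0.1.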

Acinetobacter baumannii [2] = assay: Ratio of MIC for Acinetobacter baumannii ATCC 17978 in absence of PMBN to MIC for Acinetobacter baumannii ATCC 17978 in presence of PMBN; assay type: functional
How it was run: (§2)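 Fold change: MIC without divided by MIC with 30 μg/mL PMBN. Both MICs were by TSB broth microdilution, with an OD600 <0.1 cutoff at 20 h.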

Klebsiella pneumoniae [3] = assay: Antibacterial activity against Klebsiella pneumoniae NCTC 13368 after 20 hrs by broth microdilution method; assay type: functional; conditions: NCTC 13368, 20 h; how it was run: as §1
Klebsiella pneumoniae [4] = assay: Antibacterial activity against Klebsiella pneumoniae M6 after 20 hrs in the presence of Pa-beta-N and magnesium ions by broth microdilution method; assay type: functional; conditions: M6, 20 h; how it was run: as §1
Enterococcus faecalis [5] = assay: Antibacterial activity against vancomycin-sensitive Enterococcus faecalis NCTC 775 after 20 hrs by broth microdilution method; assay type: functional; conditions: NCTC 775, 20 h; how it was run: as §1
Pseudomonas aeruginosa [6] = assay: Ratio of MIC for Pseudomonas aeruginosa PAO1 in absence of PMBN to MIC for Pseudomonas aeruginosa PAO1 in presence of PMBN; assay type: functional; how it was run: as §2
Klebsiella pneumoniae [7] = assay: Ratio of MIC for Klebsiella pneumoniae NCTC 13368 in absence of Pa-beta-N to MIC for Klebsiella pneumoniae NCTC 13368 in presence of Pa-beta-N; assay type: functional
How it was run: (§3)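 Both MICs were by TSB broth microdilution, with an OD600 <0.1 cutoff at 20 h.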

Pseudomonas aeruginosa [8] = assay: Ratio of MIC for Pseudomonas aeruginosa NCTC 13437 in absence of PMBN to MIC for Pseudomonas aeruginosa NCTC 13437 in presence of PMBN; assay type: functional; how it was run: as §2
Klebsiella pneumoniae [9] = assay: Antibacterial activity against Klebsiella pneumoniae NCTC 13368 after 20 hrs in the presence of PMBN by broth microdilution method; assay type: functional; conditions: NCTC 13368, 20 h; how it was run: as §1
Klebsiella pneumoniae [10] = assay: Antibacterial activity against Klebsiella pneumoniae NCTC 13368 after 20 hrs in the presence of Pa-beta-N and magnesium ions by broth microdilution method; assay type: functional; conditions: NCTC 13368, 20 h; how it was run: as §1
Staphylococcus aureus [11] = assay: Bactericidal activity against methicillin-resistant Staphylococcus aureus EMRSA-15 assessed as time required to kill bacteria by >6 log10CFU/ml at 4 times MIC by Miles Misra dilution method; assay type: functional
How it was run: (§4)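 Flasks of TSB inoculated at ~10^6 cfu/mL, compound added at 4 × MIC, shaken at 200 rpm and 37 °C. Samples taken at 1, 2, 4, 6 and 24 h and plated by Miles Misra dilution for CFU/mL. Bactericidal means a loss of >3 log CFU/mL. Three independent repeats, error bars SD.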

[12] = Cytotoxicity against human HeLa cells assessed as cell viability at 25 uM after 24 hrs by MTT assay; assay type: cell-based; conditions: read-out: Activity
How it was run: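 HeLa cells, 10000 per well, were grown at 37 °C in 5% CO2 and allowed to settle for 24 h. Compound was then added in triplicate for 24 h of continuous exposure. Viability was read by MTT colorimetry, with absorbance at 570 nm.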

Pseudomonas aeruginosa [13] = assay: Ratio of MIC for Pseudomonas aeruginosa NCTC 13437 in absence of Pa-beta-N to MIC for Pseudomonas aeruginosa NCTC 13437 in presence of Pa-beta-N; assay type: functional; how it was run: as §3
Staphylococcus aureus [14] = assay: Inhibition of Staphylococcus aureus DNA gyrase assessed as reduction in pNO1 supercoiling at 0.5 ug/mL by fluorescent dye-based assay
How it was run: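 Supercoiling plate assay run per the kit instructions. S. aureus gyrase was incubated with compound and plasmid pNO1. Negatively supercoiled plasmid was captured by a triplex-forming oligonucleotide, stained with a fluorescent dye and read by fluorescence (excitation 485 nm). Percent inhibition was reported.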

Acinetobacter baumannii [15] = assay: Antibacterial activity against Acinetobacter baumannii ATCC 17978 after 20 hrs in the presence of PMBN by broth microdilution method; assay type: functional; conditions: ATCC 17978, 20 h; how it was run: as §1
Enterococcus faecalis [16] = assay: Bactericidal activity against vancomycin-resistant Enterococcus faecalis NCTC 12201 assessed as time required to kill bacteria by >6 log10CFU/ml at 4 times MIC by Miles Misra dilution method; assay type: functional; how it was run: as §4
Klebsiella pneumoniae [17] = assay: Ratio of MIC for Klebsiella pneumoniae M6 in absence of PMBN to MIC for Klebsiella pneumoniae M6 in presence of PMBN; assay type: functional; how it was run: as §2
Klebsiella pneumoniae [18] = assay: Ratio of MIC for Klebsiella pneumoniae M6 in absence of Pa-beta-N to MIC for Klebsiella pneumoniae M6 in presence of Pa-beta-N; assay type: functional; how it was run: as §3
Acinetobacter baumannii [19] = assay: Ratio of MIC for Acinetobacter baumannii AYE in absence of PMBN to MIC for Acinetobacter baumannii AYE in presence of PMBN; assay type: functional; how it was run: as §2
Pseudomonas aeruginosa [20] = assay: Antibacterial activity against Pseudomonas aeruginosa NCTC 13437 after 20 hrs in the presence of PMBN by broth microdilution method; assay type: functional; conditions: NCTC 13437, 20 h; how it was run: as §1
Acinetobacter baumannii [21] = assay: Ratio of MIC for Acinetobacter baumannii AYE in absence of Pa-beta-N to MIC for Acinetobacter baumannii AYE in presence of Pa-beta-N; assay type: functional; how it was run: as §3
Pseudomonas aeruginosa [22] = assay: Antibacterial activity against Pseudomonas aeruginosa PAO1 after 20 hrs in the presence of Pa-beta-N and magnesium ions by broth microdilution method; assay type: functional; conditions: PAO1, 20 h; how it was run: as §1
Staphylococcus aureus [23] = assay: Antibacterial activity against methicillin-sensitive Staphylococcus aureus ATCC 9144 after 20 hrs by broth microdilution method; assay type: functional; conditions: ATCC 9144, 20 h; how it was run: as §1
[24] = Stabilization of FAM/TAMRA-labeled AT-rich DNA duplex (unknown origin) assessed as change in melting temperature at 5 uM by FRET-based assay
How it was run: (§5)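 FRET melting of a FAM/TAMRA-labelled AT-rich oligonucleotide, 400 nM working solution in 50 mM potassium, 50 mM cacodylate, pH 7.4. DNA was annealed at 85 °C for 6 min, then held at 25 °C for 5 h, and mixed 1:1 with sample. Fluorescence was read every 0.5 °C from 30 to 100 °C, with a 30 s hold per step. ΔTm is measured against the blank, in triplicate.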

Klebsiella pneumoniae [25] = assay: Antibacterial activity against Klebsiella pneumoniae M6 after 20 hrs by broth microdilution method; assay type: functional; conditions: M6, 20 h; how it was run: as §1
[26] = Stabilization of FAM/TAMRA-labeled AT-rich DNA duplex (unknown origin) assessed as change in melting temperature at 1 uM by FRET-based assay; how it was run: as §5
Enterococcus faecium = assay: Antibacterial activity against vancomycin-resistant Enterococcus faecium NCTC 12204 after 20 hrs by broth microdilution method; assay type: functional; conditions: NCTC 12204, 20 h
How it was run: (§6)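 Broth microdilution in Tryptic Soy Broth; growth read as OD600 after 20 h. MIC taken as the lowest drug concentration giving OD600 below 0.1. Run in triplicate.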

Klebsiella pneumoniae [27] = assay: Antibacterial activity against Klebsiella pneumoniae M6 after 20 hrs in the presence of PMBN by broth microdilution method; assay type: functional; conditions: M6, 20 h; how it was run: as §1
Staphylococcus aureus [28] = assay: Antibacterial activity against methicillin-resistant Staphylococcus aureus EMRSA-15 after 20 hrs by broth microdilution method; assay type: functional; conditions: EMRSA-15, 20 h; how it was run: as §6
Acinetobacter baumannii [29] = assay: Ratio of MIC for Acinetobacter baumannii ATCC 17978 in absence of Pa-beta-N to MIC for Acinetobacter baumannii ATCC 17978 in presence of Pa-beta-N; assay type: functional; how it was run: as §3
Enterococcus faecalis [30] = assay: Antibacterial activity against vancomycin-resistant Enterococcus faecalis NCTC 12201 after 20 hrs by broth microdilution method; assay type: functional; conditions: NCTC 12201, 20 h; how it was run: as §6
Klebsiella pneumoniae [31] = assay: Ratio of MIC for Klebsiella pneumoniae NCTC 13368 in absence of PMBN to MIC for Klebsiella pneumoniae NCTC 13368 in presence of PMBN; assay type: functional; how it was run: as §2
Pseudomonas aeruginosa [32] = assay: Antibacterial activity against Pseudomonas aeruginosa NCTC 13437 after 20 hrs in the presence of Pa-beta-N and magnesium ions by broth microdilution method; assay type: functional; conditions: NCTC 13437, 20 h; how it was run: as §1
Acinetobacter baumannii [33] = assay: Antibacterial activity against Acinetobacter baumannii ATCC 17978 after 20 hrs by broth microdilution method; assay type: functional; conditions: ATCC 17978, 20 h; how it was run: as §1
Acinetobacter baumannii [34] = assay: Antibacterial activity against Acinetobacter baumannii AYE after 20 hrs in the presence of PMBN by broth microdilution method; assay type: functional; how it was run: as §1
Acinetobacter baumannii [35] = assay: Antibacterial activity against Acinetobacter baumannii AYE after 20 hrs in the presence of Pa-beta-N and magnesium ions by broth microdilution method; assay type: functional; how it was run: as §1
Acinetobacter baumannii [36] = assay: Antibacterial activity against Acinetobacter baumannii ATCC 17978 after 20 hrs in the presence of Pa-beta-N and magnesium ions by broth microdilution method; assay type: functional; conditions: ATCC 17978, 20 h; how it was run: as §1
Acinetobacter baumannii [37] = assay: Antibacterial activity against Acinetobacter baumannii AYE after 20 hrs by broth microdilution method; assay type: functional; how it was run: as §1
Pseudomonas aeruginosa [38] = assay: Antibacterial activity against Pseudomonas aeruginosa NCTC 13437 after 20 hrs by broth microdilution method; assay type: functional; conditions: NCTC 13437, 20 h; how it was run: as §1
Pseudomonas aeruginosa [39] = assay: Antibacterial activity against Pseudomonas aeruginosa PAO1 after 20 hrs by broth microdilution method; assay type: functional; conditions: PAO1, 20 h; how it was run: as §1
Staphylococcus aureus [40] = assay: Antibacterial activity against methicillin-resistant Staphylococcus aureus MRSA252 after 20 hrs by broth microdilution method; assay type: functional; conditions: MRSA252, 20 h; how it was run: as §6

## Cc1nc2ccc(C(=O)Nc3cccc(-c4ccc(-n5c(C)nc6cc(C(=O)NCCCN(C)C)ccc65)nc4)c3)cc2[nH]1
Pseudomonas aeruginosa [1]
  MIC: 4 µg/mL
Acinetobacter baumannii [2]
  Ratio: 2
Klebsiella pneumoniae [3]
  MIC: > 32 µg/mL
Klebsiella pneumoniae [4]
  MIC: 8 µg/mL
Enterococcus faecalis [5]
  MIC: 0.5 µg/mL (≈ 0.852 µM)
Pseudomonas aeruginosa [6]
  Ratio: >16
Klebsiella pneumoniae [7]
  Ratio: 2 - 4
Pseudomonas aeruginosa [8]
  Ratio: >16
Klebsiella pneumoniae [9]
  MIC: 16 µg/mL
Klebsiella pneumoniae [10]
  MIC: 32 µg/mL
Staphylococcus aureus [11]
  Time: 2 h
[12]
  viability at 24 h, 25 µM: > 98%
Pseudomonas aeruginosa [13]
  Ratio: 2 - 4
Staphylococcus aureus [14]
  inhibition: 65.2%
Acinetobacter baumannii [15]
  MIC: 8 µg/mL
Enterococcus faecalis [16]
  Time: 2 h
Klebsiella pneumoniae [17]
  Ratio: 4
Klebsiella pneumoniae [18]
  Ratio: >=4
Acinetobacter baumannii [19]
  Ratio: 2
Pseudomonas aeruginosa [20]
  MIC: 4 µg/mL
Acinetobacter baumannii [21]
  Ratio: 2 - 4
Pseudomonas aeruginosa [22]
  MIC: > 32 µg/mL
Staphylococcus aureus [23]
  MIC: 0.25 µg/mL (≈ 0.426 µM)
[24]
  deltaTm: 2.1 °C
Klebsiella pneumoniae [25]
  MIC: 32 µg/mL (≈ 54.5 µM)
[26]
  deltaTm: 0.4 °C
Enterococcus faecium
  MIC: 0.5 µg/mL (≈ 0.852 µM)
Klebsiella pneumoniae [27]
  MIC: 8 µg/mL
Staphylococcus aureus [28]
  MIC: 0.5 µg/mL (≈ 0.852 µM)
Acinetobacter baumannii [29]
  Ratio: 2 - 4
Enterococcus faecalis [30]
  MIC: 0.25 µg/mL (≈ 0.426 µM)
Klebsiella pneumoniae [31]
  Ratio: 4
Pseudomonas aeruginosa [32]
  MIC: 16 to 32 µg/mL
Acinetobacter baumannii [33]
  MIC: 16 µg/mL (≈ 27.3 µM)
Acinetobacter baumannii [34]
  MIC: 8 µg/mL
Acinetobacter baumannii [35]
  MIC: 8 µg/mL
Acinetobacter baumannii [36]
  MIC: 8 µg/mL
Acinetobacter baumannii [37]
  MIC: 16 µg/mL (≈ 27.3 µM)
Pseudomonas aeruginosa [38]
  MIC: > 32 µg/mL
Pseudomonas aeruginosa [39]
  MIC: > 32 µg/mL
Staphylococcus aureus [40]
  MIC: 2 µg/mL (≈ 3.41 µM)
